Experimental data published in article PMC9948766 (Science translational medicine, 2022).
Like-named read-outs stand apart in the source and are kept apart here.

Experiments:
[1] = Pharmacokinetics and biodistribution of ^125I-RLX after intraarticular injection; parameters: species or system Sprague Dawley rats; details: rat, in vivo
[2] = humans, intravenous injection; cited from earlier work
[3] = system: atraumatic rat model of shoulder arthrofibrosis; assay: Histological assessment of rat shoulder joints; type: in vivo, Sprague Dawley rats
Method in brief: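 Female Sprague Dawley rats with contracted shoulders receiving intraarticular doses (repeated 2 μg/kg injections or saline; or single 10 μg/kg microparticles or unloaded particles at equivalent PLGA mass) from remobilization. Joints fixed and decalcified at 14 or 56 days; coronal sections stained with H&E, Masson's Trichrome, Safranin O. Immune activation scored on H&E; axillary pouch thickness measured; n=5; mean ± STDev; ANOVA.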

[4] = Circular dichroism of RLX secondary structure; type: physicochemical
[5] = system: mouse models of myocardial infarction; details: cited from earlier work
[6] = cited from earlier work

## human relaxin-2 [RLX]
[1]
  CL: 20.6 (15.1, 31.8) (mL/kg)·hr
  average plasma exposure, Cavg: 2.05 ng/mL/h
  clearance at the time of dose re-administration: > 99%
  maximum plasma exposure, Cmax: 0.016 µg/mL
  t1/2-α: 0.954 (0.852, 1.15) h
  t1/2-α (effective synovial half-life): 0.305 (0.280, 0.346) h
[2]
  half-life: 1.6 h
[3]; 14 days post-treatment, n=5
  inflammatory infiltrate, histological scoring: negligible inflammation
[3]; 56 days after remobilization, H&E, Masson's Trichrome
  joint architecture: restored delineation of the humeral head and glenoid surface, absence of fibrotic adhesions
[3]; 56 days post-treatment, n=5
  inflammatory infiltrate, histological scoring: negligible inflammation
[3]; 56 days, n=5
  synovial membrane thickness in the axillary pouch: restoration to baseline values
[4]; after organic solvents, mechanical and thermal forces of encapsulation
  alpha helical structure (CD) after encapsulation processing: maintenance of the alpha helical structure
[4]; long-term incubation at 37 °C
  alpha helical structure (CD, negative peaks at 208 and 222 nm) after extended incubation: maintenance of the alpha helical structure
[5]
  bioactive average plasma exposure concentration, Cavg: 20 to 40 ng/mL
[6]; acute heart failure, 30 μg/kg/day continuous IV infusion over 48 hr
  toxicological profile: favorable toxicological profile
[6]; induction of labor, 75μg/kg/day continuous IV infusion over 24 hr
  toxicological profile: favorable toxicological profile
